Assays:
Rattus norvegicus [1] = test: Antiulcer activity in male Donry rat for 50% inhibition of aspirin induced gastric lesions after intraduodenal administration.; type: functional; settings: Stomach
Outline: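 Aspirin ulcer model. Male Donryu rats of 200–220 g were food-deprived 24 h, ten per group, pylorus-ligated, then dosed intraduodenally. Ten min later they received oral aspirin 100 mg/kg in 1% carboxymethylcellulose. At 7 h the summed lengths of glandular lesions gave the ulcer index (mm). ED50 by Litchfield–Wilcoxon.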

Rattus norvegicus [2] = test: Inhibition of gastric antisecretory activity in the pylorus-ligated rat at a dose of 100 mg/kg administered intraduodenally; type: functional; settings: Stomach, route intraduodenal
Outline: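 Shay pylorus-ligated rats, fasted, six per group, ligated under ether. A single intraduodenal dose of 100 mg/kg was given in 1% carboxymethylcellulose, against a vehicle control. The stomach was removed 7 h later, juice volume measured, and free acid titrated with 0.1 N NaOH to pH 3.0 as hourly output. Results are given as percent inhibition versus control.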

Rattus norvegicus [3] = test: Antiulcer activity as dose required to inhibit 50% gastric juice secretions in male Wistar rats after intraduodenally administration.; type: functional; settings: intraduodenal
Rattus norvegicus [4] = test: Antiulcer activity in male Wistar rats for 50% inhibition of stress induced gastric lesions after peroral administration.; type: functional; settings: Stomach, po
Outline: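 Stress ulcer model. Male Wistar rats of 200–220 g, ten per group, were dosed orally, then immobilized in a stress cage and immersed in a water bath. The stomach was removed 7 h later and summed lesion lengths gave the ulcer index (mm). ED50 by Litchfield–Wilcoxon.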

Rattus norvegicus [5] = test: Effective dose required for gastric antisecretory activity in the pylorus-ligated rat after intraduodenal administration.; type: functional; settings: Stomach
Outline: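 Pylorus ligated under ether in fasted rats, six per group. Test agents were given intraduodenally at several dose levels in 1% carboxymethylcellulose, with a vehicle control group. After 7 h the gastric juice volume was measured and titrated with 0.1 N NaOH to pH 3.0 for free acid, as hourly output per rat. ED50 was calculated.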

Rattus norvegicus [6] = test: Percent inhibition of gastric antisecretory activity in the pylorus-ligated rat at a dose of 100 mg/kg administered intraduodenally; type: functional; settings: Stomach, route intraduodenal
Outline: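 Fasted rats in groups of six, pylorus ligated under ether anaesthesia (Shay method); compound in 1% carboxymethylcellulose, or vehicle alone, given intraduodenally at 100 mg/kg. Stomach removed 7 h after abdominal closure. Gastric juice volume measured, and free acid titrated with 0.1 N NaOH to pH 3.0. Hourly free-acid output per rat expressed as percent inhibition versus vehicle controls.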

Rattus norvegicus [7] = organism: Rattus norvegicus; test: animal or person; settings: Stomach, intraduodenal
Rattus norvegicus [8] = organism: Rattus norvegicus; test: animal or person; settings: Stomach, intraduodenal; remark: listed apart in the source

Row | Structure (SMILES) | inhibition in vivo at 100 mg/kg (Rattus norvegicus [2]) [%] | ED50 (Rattus norvegicus [5]) [mg/kg] | other results
1 | Cc1cc(-c2ccccc2)nn(CCC(=N)S)c1=O | 60.2 | 66.7 | ED50 (Rattus norvegicus [1]): 73.1 mg/kg; ED50 (Rattus norvegicus [3]): 32 mg/kg; ED50 (Rattus norvegicus [4]): > 50 mg/kg
2 | O=c1ccc(-c2ccccc2)nn1CC/C(S)=N/CO | – | – | inhibition in vivo at 100 mg/kg (Rattus norvegicus [6]): 5.1%
3 | Cc1cc(=O)n(CCC(=N)S)nc1-c1ccccc1 | 32 | > 100 | –
4 | Cc1ccc(=O)n(CCCCC(=N)S)n1 | 29.5 | > 100 | –
5 | Cc1ccc(-c2ccc(=O)n(CCC(=N)S)n2)cc1 | 18.2 | – | –
6 | CC(Cn1nc(-c2ccccc2)ccc1=O)C(=N)S (stereo not drawn) | 86.4 | 28.1 | ED50 (Rattus norvegicus [1]): 35 mg/kg; ED50 (Rattus norvegicus [3]): 18.2 mg/kg; ED50 (Rattus norvegicus [4]): 36.1 mg/kg
7 | N=C(S)CCCCCN1N=C(c2ccccc2)CCC1=O | 48.5 | 100 | –
8 | NC(=O)CCn1nc(-c2ccccc2)ccc1=O | -2.8 | – | –
9 | CC/N=C(\S)CCn1nc(-c2ccccc2)ccc1=O | 50.3 | 100 | –
10 | N=C(S)CCCCCCN1N=C(c2ccccc2)CCC1=O | 68.3 | 58.8 | ED50 (Rattus norvegicus [1]): 72.3 mg/kg; ED50 (Rattus norvegicus [3]): 24.8 mg/kg; ED50 (Rattus norvegicus [4]): 23 mg/kg
11 | Cc1ccc(=O)n(C(C)CC(=N)S)n1 (stereo not drawn) | 32.5 | > 100 | –
12 | CC(CN1N=C(c2ccccc2)CCC1=O)C(=N)S (stereo not drawn) | 28.2 | – | –
13 | N=C(S)CCN1N=C(c2ccccc2)CCC1=O | 38.2 | > 100 | –
14 | N=C(S)CCN1N=C(c2cccs2)CCC1=O | 58.5 | 77.3 | –
15 | CC1=NN(CC(C)C(=N)S)C(=O)CC1 (stereo not drawn) | 15.6 | – | –
16 | N=C(S)CCn1nc(-c2ccccc2)ccc1=S | 62.3 | 73.4 | –
17 | N=C(S)CCCCN1N=C(c2ccccc2)CCC1=O | 50.2 | 100 | –
18 | N=C(S)CCn1nc(-c2ccccc2)c2ccccc2c1=O | 73.3 | 66.5 | –
19 | N=C(S)CCn1ncccc1=O | 28.8 | > 100 | –
20 | CC(CC(=N)S)n1ncccc1=O (stereo not drawn) | 38.8 | > 100 | –
21 | N=C(S)CCCCCn1nc(-c2ccccc2)ccc1=O | 91.4 | 23.3 | ED50 (Rattus norvegicus [1]): 18.2 mg/kg; ED50 (Rattus norvegicus [3]): 9.2 mg/kg; ED50 (Rattus norvegicus [4]): 10.2 mg/kg
22 | N=C(S)CCn1nc2c(cc1=O)CCc1ccccc1-2 | 1.6 | – | –
23 | N=C(S)CCn1nc(-c2ccccc2)ccc1=O | 53.7 | 87.3 | ED50 (Rattus norvegicus [1]): 53.5 mg/kg; ED50 (Rattus norvegicus [3]): 23.2 mg/kg; ED50 (Rattus norvegicus [4]): 34.5 mg/kg

Row | Structure (SMILES) | inhibition in vivo at 100 mg/kg (Rattus norvegicus [2]) [%] | ED50 (Rattus norvegicus [5]) [mg/kg] | other results
24 | O=C(O)CCn1nc(-c2ccccc2)ccc1=O | 26.1 | – | –
25 | Cc1ccc(=O)n(CCC#N)n1 | -0.2 | – | –
26 | COc1ccc2cc(-c3ccc(=O)n(CCC(=N)S)n3)ccc2c1 | 48.9 | 100 | –
27 | CN(C)C(=S)CCCCCn1nc(-c2ccccc2)ccc1=O | 58.2 | 100 | –
28 | N=C(S)CCn1[nH]c(=O)ccc1=O | -13.4 | – | –
29 | C/N=C(\S)C(C)Cn1ncccc1=O (stereo not drawn) | 50.2 | 100 | ED50 (Rattus norvegicus [1]): 68.5 mg/kg; ED50 (Rattus norvegicus [3]): 40 mg/kg; ED50 (Rattus norvegicus [4]): > 50 mg/kg
30 | CC1=NN(C(C)CC(=N)S)C(=O)CC1 (stereo not drawn) | 17.4 | – | –
31 | N=C(S)CCn1ncccc1=S | 50 | 100 | –
32 | N=C(S)CCCN1N=C(c2ccccc2)CCC1=O | 50.3 | 100 | –
33 | Cc1ccc(=O)n(CC(=N)S)n1 | 31.5 | > 100 | –
34 | N=C(S)CCCn1nc(-c2ccccc2)ccc1=O | 75.6 | 31.9 | ED50 (Rattus norvegicus [1]): 38 mg/kg; ED50 (Rattus norvegicus [3]): 15.5 mg/kg; ED50 (Rattus norvegicus [4]): 10.5 mg/kg
35 | Cc1ccc(=S)n(CCC(=N)S)n1 | 48.5 | 100 | –
36 | N=C(S)Cn1nc(-c2ccccc2)ccc1=O | 5.5 | – | –
37 | N=C(S)CCn1nc(-c2ccc(Cl)c(Cl)c2)ccc1=O | 55.8 | 78.1 | –
38 | N=C(S)CCn1nc(-c2ccc(Cl)cc2)ccc1=O | 42.5 | > 100 | –
39 | CNC(=O)CCn1nc(-c2ccccc2)ccc1=O | 3.5 | – | –
40 | CC(CC(=N)S)N1N=C(c2ccccc2)CCC1=O (stereo not drawn) | 9.2 | – | –
41 | CC(Cn1ncccc1=S)C(=N)S (stereo not drawn) | -1 | – | –
42 | C/N=C(\S)CC(C)n1ncccc1=O (stereo not drawn) | 42.7 | > 100 | –
43 | N=C(S)CCCCCCn1nc(-c2ccccc2)ccc1=O | 33.9 | > 100 | –
44 | C/N=C(/S)CCCCCn1nc(-c2ccccc2)ccc1=O | 92.3 | 25.2 | ED50 (Rattus norvegicus [1]): 45.5 mg/kg; ED50 (Rattus norvegicus [3]): 15 mg/kg; ED50 (Rattus norvegicus [4]): 18.3 mg/kg
45 | Cc1ccc(=O)n(CCCC(=N)S)n1 | 36.3 | > 100 | –
46 | N#CCCn1nc(-c2ccccc2)ccc1=O | 10.1 | – | –

Row | Structure (SMILES) | inhibition in vivo at 100 mg/kg (Rattus norvegicus [2]) [%] | ED50 (Rattus norvegicus [5]) [mg/kg] | other results
47 | Cc1ccc(=O)n(CCCCCCC(=N)S)n1 | 29.5 | > 100 | –
48 | CC1=NN(CCC(=N)S)C(=O)CC1 | 34.8 | > 100 | –
49 | N=C(S)CCN1N=C(c2ccc(Cl)c(Cl)c2)CCC1=O | 47.2 | > 100 | –
50 | O=c1ccc(-c2ccccc2)nn1CCC(=S)N1CCCC1 | 38.2 | > 100 | –
51 | CC(Cn1ncccc1=O)C(=N)S (stereo not drawn) | 40.3 | > 100 | –
52 | N=C(S)CCN1N=C(c2ccc(Cl)cc2)CCC1=O | 43.1 | > 100 | –
53 | Cc1ccc(=O)n(CCC(N)=O)n1 | -2.9 | – | –
54 | Cc1ccc(=O)n(CCC(=N)S)n1 | 73.9 | 43.2 | ED50 (Rattus norvegicus [1]): > 100 mg/kg; ED50 (Rattus norvegicus [3]): 51.3 mg/kg; ED50 (Rattus norvegicus [4]): > 50 mg/kg
55 | N=C(S)CCCCn1nc(-c2ccccc2)ccc1=O | 33.8 | > 100 | –
56 | Cc1ccc(=O)n(CCCCCC(=N)S)n1 | 36.6 | > 100 | –
57 | C/N=C(\S)CCn1ncccc1=O | 30.7 | > 100 | –
58 | CCOC(=O)CCn1nc(-c2ccccc2)ccc1=O | 6.3 | – | –
59 | COc1ccc(-c2ccc(=O)n(CCC(=N)S)n2)cc1 | 20.7 | > 100 | –
60 | N=C(S)CCn1ncc2ccccc2c1=O | 58.3 | 90.1 | –
61 | CC(CC(=N)S)n1nc(-c2ccccc2)ccc1=O (stereo not drawn) | 15.5 | – | –
62 | Cc1ccc(=O)n(CC(C)C(=N)S)n1 (stereo not drawn) | 30.2 | > 100 | –
63 | CN(C)C(=S)CCn1nc(-c2ccccc2)ccc1=O | 46 | – | –
64 | N=C(S)CCn1nc(-c2cccs2)ccc1=O | 50.2 | 100 | –
65 | O=c1cccnn1CCC(=S)N1CCCC1 | 29.7 | > 100 | –
66 | C/N=C(\S)CCn1nc(-c2ccccc2)ccc1=O | 68.2 | 58.5 | ED50 (Rattus norvegicus [1]): 66.3 mg/kg; ED50 (Rattus norvegicus [3]): 50.1 mg/kg; ED50 (Rattus norvegicus [4]): 28.3 mg/kg
67 | CN1[C@@H]2CC[C@H]1C[C@@H](OC(=O)C(CO)c1ccccc1)C2.O=S(=O)(O)O (stereo partly drawn) [ATROPINE SULFATE] | – | – | ED50 (Rattus norvegicus [7]): 0.9 mg/kg; ED50 (Rattus norvegicus [1]): 4.5 mg/kg; ED50 (Rattus norvegicus [8]): 1.1 mg/kg
68 | CN/C(=N\CCSCc1nc[nH]c1C)NC#N [CIMETIDINE] | – | – | ED50 (Rattus norvegicus [4]): 43.2 mg/kg; ED50 (Rattus norvegicus [8]): > 100 mg/kg
